PRMT1 inh – blocks human protein arginine methyltransferase 1 | 370,000 tested, 1.3% active | recombinant PRMT1, activity-based probe fluorescence polarization | inhibition, % at 2.79 µM | Q99873 | AID 652257;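 active = inhibition above about 21% made by adding two undisclosed values, limit read from the data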
HTRA1 inhibitor – HTRA1 (human) protease inhibition | Q92743 | recombinant HTRA1, FP-rhodamine activity-based probe, fluorescence polarization | inhibition, % at 5.96 µM | 340,000 tested, 0.5% active | AID 504803; in the data active = inhibition above about 36%
mABHD4 FP – inhibitors of mouse ABHD4; Q8VD66; inhibition, % at 8.92 µM; purified mABHD4, FP-Rh probe fluorescence polarization; 370,000 tested, 0.54% active;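 active = inhibition exceeding the mean over every tested compound plus 3 SD, cut at about 30% in these data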
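Test system: mABHD4 protein | Buffer or medium: HEPES pH 7.0 buffer, 150 mM NaCl, 0.01% Pluronic F-127 | Probe or stimulus: FP-Rh fluorescent activity-based probe, added after compound pre-incubation | Timing: Pre-incubation 45 min, probe exposure 60 min, at 25 °C | Technique: Fluorescence polarization, excitation 525 nm, emission 598 nm, BODIPY TMR filters | Repeats: Single well per compound (singlicate)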
TCR-CD3 inh – blocks the human TCR-CD3 interaction; TAMRA-labeled TCR probe fluorescence, biochemical; inhibition, % at 9.4 µM; 360,000 tested, 0.37% active; in the data active = inhibition above about 19%;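 note: recombinant mutant TCR 2C K166C tagged with TAMRA read by polarization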
SIAE inh – inhibitors of human sialic acid acetylesterase SIAE | Q9HAT2 | AID 1053197 | inhibition, % at 9.66 µM | SIAE FP-Rh probe binding, fluorescence polarization | 370,000 tested, 0.69% active;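 active = inhibition above a cutoff: mean of compounds within the control limits plus 3 SD of those, cut at about 17% in these data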
Target sequence (Q9HAT2 whole entry, looked up): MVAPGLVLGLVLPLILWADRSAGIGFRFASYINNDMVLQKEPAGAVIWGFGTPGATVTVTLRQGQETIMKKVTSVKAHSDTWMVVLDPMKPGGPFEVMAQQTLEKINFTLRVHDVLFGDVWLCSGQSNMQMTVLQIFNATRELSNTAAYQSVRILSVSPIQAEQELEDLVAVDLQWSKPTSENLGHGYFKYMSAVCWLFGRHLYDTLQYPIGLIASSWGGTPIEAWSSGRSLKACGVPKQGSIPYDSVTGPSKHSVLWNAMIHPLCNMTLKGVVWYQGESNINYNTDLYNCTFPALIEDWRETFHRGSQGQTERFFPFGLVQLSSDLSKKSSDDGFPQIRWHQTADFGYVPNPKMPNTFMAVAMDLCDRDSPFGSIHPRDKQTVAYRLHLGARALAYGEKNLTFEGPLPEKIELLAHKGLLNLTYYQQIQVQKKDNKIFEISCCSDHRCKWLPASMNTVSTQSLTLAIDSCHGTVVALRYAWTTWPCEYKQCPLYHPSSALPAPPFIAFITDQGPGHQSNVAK
PRMT1 inh conf – confirmation of human PRMT1 inhibitors; shares compounds with PRMT1 inh; recombinant His-PRMT1, activity-based probe fluorescence polarization; 3,300 tested, 42% active; AID 687036; inhibition, % at 2.79 µM;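 active = mean inhibition across replicates above the hit cutoff derived for the earlier primary screen, cut at about 22% in these data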
A number is an active result; – = inactive; · = no result shown. Most compounds without a hit are left out; they make up all but 2.6% or so of the library.

SMILES | PRMT1 inh | HTRA1 inhibitor | mABHD4 FP | TCR-CD3 inh | SIAE inh | PRMT1 inh conf
Cc1cccc(NCCC(=O)c2ccc([N+](=O)[O-])cc2)c1C | 50 | – | – | – | – | 66
COc1ccc(-c2[nH]c(-c3ccc(C)cc3)nc2SCC(=O)Nc2nccs2)cc1 | – | – | – | – | – | ·
O=C(Cn1c(=O)n(Cc2ccco2)c(=O)c2c3c(sc21)CCCC3)Nc1ccccc1 | – | – | – | – | – | ·
Cc1ccc(SSc2cc(C)ccc2N)c(N)c1 | 70 | – | – | – | – | 87
O=C(/C=C/c1ccco1)NC(=S)Nc1ccc(Cl)cn1 | 29 | – | – | – | – | –
O=c1c(O[C@H]2O[C@@H](CO)[C@H](O)[C@@H](O)[C@@H]2O)c(-c2ccc(O)cc2)oc2cc(O)cc(O)c12 | – | – | – | – | – | ·
CC(=O)N1CCN(c2cc(-c3ccco3)nc3cc(-c4ccccc4)nn23)CC1 | 51 | · | – | · | – | –
O=C(NNC(=O)C1CCCCC1)c1ccco1 | – | – | – | – | – | ·
CSC(=Nc1ccccc1)C1=C(O)COC1=O | – | – | – | – | – | ·
CSc1nc(-c2ccco2)nn1S(=O)(=O)c1ccc(C)cc1 | – | – | – | – | – | ·
O=C1Nc2ccccc2C1=NN1CCCCCC1 | – | – | – | – | – | ·
COc1ccc(N(CC(=O)Nc2cccnc2)S(=O)(=O)c2ccccc2)cc1OC | – | – | – | – | – | ·
CCC(CC)c1nnc(NC(=O)CCS(=O)(=O)Cc2ccccc2)s1 | – | – | – | – | – | ·
C[C@H]1CN([C@@H](C)CO)C(=O)c2cccc(NC(=O)Nc3ccc(C(F)(F)F)cc3)c2O[C@@H]1CN(C)C(=O)Nc1ccc(F)cc1 | – | – | – | – | – | ·
COc1ccc(N(C(C)=O)S(=O)(=O)c2cccs2)cc1 | – | – | – | – | – | ·
Nc1nc2c(-c3ccc([N+](=O)[O-])cc3)nnn2c2ccccc12 | – | · | – | – | – | ·
CCCOC(=O)c1ccc(NC(=O)CCOc2ccccc2)cc1 | – | – | – | – | – | ·
N#CCC(=O)Nc1ccc(C(=O)OCC(=O)Nc2cccc3ccccc23)cc1 | – | – | – | – | – | ·
CCN(CC)CCSc1nc2c([nH]1)c(=S)n(C)c(=O)n2C | 42 | – | – | – | – | –
O=C(O)CCCC(=O)Nc1ccc(OCc2nc3ccccc3s2)cc1 | 26 | – | – | – | – | –
COC(=O)C1=C(C)N(Cc2cccc(C(F)(F)F)c2)C(=NCc2ccccc2C(F)(F)F)NC1c1cccc(F)c1 (stereo unspecified) | – | · | – | – | – | ·
Cc1ccc2cc(CN(Cc3ccco3)C(=O)c3cccs3)c(=O)[nH]c2c1 | 29.6 | – | – | – | – | –
CCCCCCCCN1C(=O)[C@H](CC(=O)NCCC(C)C)C[C@@]2(C(=O)OC)CC(C)(C)CC=C12 | – | · | – | – | – | ·
Cn1c(=O)c(=O)n(C)c2cc(N3CCOCC3)c(NS(=O)(=O)c3ccc([N+](=O)[O-])cc3)cc21 | 25 | – | – | – | – | –
CCC1(O)C(=O)OCc2c1cc1n(c2=O)Cc2cc3cc(O)ccc3nc2-1 (stereo unspecified) | 28.5 | – | – | – | – | 30.7
SMILES | PRMT1 inh | HTRA1 inhibitor | mABHD4 FP | TCR-CD3 inh | SIAE inh | PRMT1 inh conf
O=C(COC(=O)c1cncc(Br)c1)NC12CC3CC(CC(C3)C1)C2 | – | · | – | – | – | ·
O=c1[nH]c(-[n+]2ccccc2)c(/C=N/NC([S-])=Nc2ccccc2)s1 | 50 | – | – | – | – | –
COc1ccc(/C=C2/CCCC(CN(C)C)C2=O)cc1 (stereo unspecified) | – | – | – | – | – | ·
O=C(CSC1=Nc2ccccc2C2CC=NN12)NCc1ccco1 (stereo unspecified) | – | – | – | – | – | ·
NC(=O)c1ccc(-n2c(CCC(=O)O)ccc2-c2cccs2)cc1 | 45 | – | – | – | – | –
CCCN(Cc1cc2cc(OC)ccc2[nH]c1=O)C(=O)c1ccco1 | – | – | – | – | – | ·
COc1ccccc1NC(c1cccnc1)c1ccc2cccnc2c1O (stereo unspecified) | – | – | – | – | – | ·
S=C(SCc1cc(Cl)cc2c1OCOC2)N1CCSCC1 | – | · | – | – | – | ·
O=C1OC(NC(=O)c2ccccc2)C(n2cc(CO)nn2)=C1Cl (stereo unspecified) | 65.4 | – | – | – | – | 66.5
C[n+]1cccc(/C=N/Nc2nc(Cl)c(C#N)c(Cl)c2Cl)c1 | 49 | · | – | – | – | –
COc1ccccc1N1C(=O)c2ccccc2NC1c1ccncc1 (stereo unspecified) | – | – | – | – | – | ·
COc1cc2c(cc1OC)C(c1ccccc1O)N(C1CC(=O)N(c3ccccc3)C1=O)CC2 (stereo unspecified) | 83 | – | – | – | – | –
Cc1ccc(S(=O)(=O)n2nc(-c3ccco3)nc2SCc2ccccc2)cc1 | 25.4 | – | – | – | – | –
Cc1ccc2sc(C)[n+](CCC(C)S(=O)(=O)[O-])c2c1 (stereo unspecified) | 57 | – | – | – | – | 31
CCN(CC(=O)Nc1c(F)cccc1F)C(=O)c1n[nH]c2ccccc12 | – | – | – | – | – | ·
CC(C)C(c1nnnn1Cc1ccc(F)cc1)N1CCN(c2ccc(O)cc2)CC1 (stereo unspecified) | 27.6 | · | – | – | – | –
Cc1cc(OCC(=O)Nc2ccccc2C(N)=O)c2c(C)cc(=O)oc2c1 | – | – | – | – | – | ·
Cc1ccc(NCCC(=O)c2cccc([N+](=O)[O-])c2)c(C)c1 | 37 | – | – | – | – | 40
Cc1ccc2cc(C3CC(c4ccco4)=NN3C(=O)CCC(=O)O)c(Cl)nc2c1 (stereo unspecified) | – | – | – | – | – | ·
O=C(NCc1cccs1)C(Cc1ccccc1)n1cccc1 (stereo unspecified) | – | – | – | – | – | ·
COC(=O)c1ccc2nc(-c3ccco3)c(Cc3ccccc3OC)n2c1 | 44.2 | · | – | – | – | 28.3
COC(=O)c1ccc2nc(-c3ccc(Cl)cc3)c(Cc3ccccc3)n2c1 | – | · | – | – | – | ·
CN(C)c1ccc(NC(=S)NC(=O)/C=C/c2ccco2)cc1 | 27 | – | – | – | – | –
CO[C@@H]1[C@H](O)CC[C@]2(O)CN(c3ccc(F)cc3)[C@](C)([C@H](O)CC=C(C)C)[C@@H]12 | – | · | – | – | – | ·
O=[N+]([O-])c1cc(S(=O)(=O)NCc2ccco2)ccc1NN=Cc1ccccn1 | – | · | – | – | – | ·
SMILES | PRMT1 inh | HTRA1 inhibitor | mABHD4 FP | TCR-CD3 inh | SIAE inh | PRMT1 inh conf
NS(=O)(=O)c1ccc(NC(=S)NCc2ccco2)cc1 | 27 | – | – | – | – | –
Oc1ccc(C(=S)N2CCN(Cc3ccccc3)CC2)cc1 | 38.3 | – | – | – | – | 53.9
Cc1ccc(O)c(CP(=O)(c2ccccc2)c2ccccc2)c1 | – | – | – | – | – | ·
O=C(O)Cc1sc(Nc2ccc(F)cc2)nc1-c1cccs1 | 31 | – | – | – | – | –
Cc1noc(C)c1NC(=O)N(C)C[C@@H]1Oc2ccc(NC(=O)CCC(F)(F)F)cc2CC(=O)N([C@@H](C)CO)C[C@@H]1C | – | – | – | – | – | ·
Nc1nc2c(s1)CCc1ccccc1-2 | 26.0 | – | – | – | – | –
